Converted amounts (≈) assume the structure as drawn.
Tests used:
Assay type in all cases: functional
[1] = tested on: Staphylococcus epidermidis; assay: Antibacterial activity against methicillin-resistant Staphylococcus epidermidis 14-37 after 18 to 24 hrs by two-fold serial dilution method
In short: (§1)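 Agar media, standard twofold serial dilution. MIC is the lowest concentration giving complete inhibition of bacterial growth after incubation at 35 °C for 18–24 h. Ciprofloxacin and levofloxacin were run as comparators.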

Klebsiella pneumoniae [2] = assay: Antibacterial activity against Klebsiella pneumoniae 14-1 after 18 to 24 hrs by two-fold serial dilution method
In short: (§2)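 Twofold serial dilution in agar media against Gram-positive and Gram-negative strains. Plates incubated at 35 °C for 18–24 h. MIC read as the lowest compound concentration giving complete inhibition of bacterial growth.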

Klebsiella pneumoniae [3] = assay: Antibacterial activity against Klebsiella pneumoniae 14-2 after 18 to 24 hrs by two-fold serial dilution method; in short: as §2
Staphylococcus aureus [4] = assay: Antibacterial activity against Staphylococcus aureus CMCC 26003 after 18 to 24 hrs by two-fold serial dilution method; in short: as §2
Pseudomonas aeruginosa [5] = assay: Antibacterial activity against Pseudomonas aeruginosa 14-16 after 18 to 24 hrs by two-fold serial dilution method; in short: as §2
Staphylococcus aureus [6] = assay: Antibacterial activity against methicillin-sensitive Staphylococcus aureus 14-3 after 18 to 24 hrs by two-fold serial dilution method; in short: as §2
[7] = tested on: Staphylococcus epidermidis; assay: Antibacterial activity against methicillin-resistant Staphylococcus epidermidis 14-22 after 18 to 24 hrs by two-fold serial dilution method; in short: as §1
Escherichia coli [8] = assay: Antibacterial activity against Escherichia coli ATCC 25922 after 18 to 24 hrs by two-fold serial dilution method; in short: as §2
Enterococcus faecium [9] = assay: Antibacterial activity against Enterococcus faecium 14-6 after 18 to 24 hrs by two-fold serial dilution method; in short: as §2
Klebsiella pneumoniae [10] = assay: Antibacterial activity against extended-spectrum beta-lactamase producing Klebsiella pneumoniae 14-18 after 18 to 24 hrs by two-fold serial dilution method; in short: as §2
Staphylococcus aureus [11] = assay: Antibacterial activity against methicillin-resistant Staphylococcus aureus 14-5 after 18 to 24 hrs by two-fold serial dilution method; in short: as §1
[12] = tested on: Mycobacterium tuberculosis; assay: Antimycobacterial activity against Mycobacterium tuberculosis H37Rv ATCC 27294 incubated for 7 days by microplate Alamar Blue assay; conditions: H37Rv ATCC 27294, 168 h
In short: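 Fluorescence read-out. MIC is the lowest concentration that reduces fluorescence by at least 90% relative to the mean of replicate bacterium-only controls. Isoniazid and rifampicin were included as reference drugs.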

[13] = tested on: Staphylococcus epidermidis; assay: Antibacterial activity against methicillin-resistant Staphylococcus epidermidis 14-21 after 18 to 24 hrs by two-fold serial dilution method; in short: as §1
Escherichia coli [14] = assay: Antibacterial activity against Escherichia coli 14-1 after 18 to 24 hrs by two-fold serial dilution method; in short: as §2
Klebsiella pneumoniae [15] = assay: Antibacterial activity against Klebsiella pneumoniae 14-4 after 18 to 24 hrs by two-fold serial dilution method; in short: as §2
Staphylococcus aureus [16] = assay: Antibacterial activity against methicillin-sensitive Staphylococcus aureus 14-1 after 18 to 24 hrs by two-fold serial dilution method; in short: as §2
Pseudomonas aeruginosa [17] = assay: Antibacterial activity against Pseudomonas aeruginosa 14-9 after 18 to 24 hrs by two-fold serial dilution method; in short: as §2
Pseudomonas aeruginosa [18] = assay: Antibacterial activity against Pseudomonas aeruginosa 14-15 after 18 to 24 hrs by two-fold serial dilution method; in short: as §2
Enterococcus faecium [19] = assay: Antibacterial activity against Enterococcus faecium 14-2 after 18 to 24 hrs by two-fold serial dilution method; in short: as §2
[20] = tested on: Staphylococcus epidermidis; assay: Antibacterial activity against methicillin-resistant Staphylococcus epidermidis 14-39 after 18 to 24 hrs by two-fold serial dilution method; in short: as §1
Klebsiella pneumoniae [21] = assay: Antibacterial activity against Klebsiella pneumoniae 14-3 after 18 to 24 hrs by two-fold serial dilution method; in short: as §2
Enterococcus faecalis [22] = assay: Antibacterial activity against Enterococcus faecalis 14-1 after 18 to 24 hrs by two-fold serial dilution method; in short: as §2
Escherichia coli [23] = assay: Antibacterial activity against extended-spectrum beta-lactamase producing Escherichia coli 14-2 after 18 to 24 hrs by two-fold serial dilution method; in short: as §2
Klebsiella pneumoniae [24] = assay: Antibacterial activity against extended-spectrum beta-lactamase producing Klebsiella pneumoniae 14-19 after 18 to 24 hrs by two-fold serial dilution method; in short: as §2
Streptococcus pneumoniae = assay: Antibacterial activity against methicillin-resistant Streptococcus pneumoniae ATCC 19615 after 18 to 24 hrs by two-fold serial dilution method; in short: as §1
Escherichia coli [25] = assay: Antibacterial activity against Escherichia coli 14-2 after 18 to 24 hrs by two-fold serial dilution method; in short: as §2
Pseudomonas aeruginosa [26] = assay: Antibacterial activity against Pseudomonas aeruginosa ATCC 27853 after 18 to 24 hrs by two-fold serial dilution method; in short: as §2
Staphylococcus aureus [27] = assay: Antibacterial activity against methicillin-sensitive Staphylococcus aureus 14-4 after 18 to 24 hrs by two-fold serial dilution method; in short: as §2
Escherichia coli [28] = assay: Antibacterial activity against extended-spectrum beta-lactamase producing Escherichia coli 14-1 after 18 to 24 hrs by two-fold serial dilution method; in short: as §2
Enterococcus faecium [29] = assay: Antibacterial activity against Enterococcus faecium 14-5 after 18 to 24 hrs by two-fold serial dilution method; in short: as §2
Enterococcus faecalis [30] = assay: Antibacterial activity against Enterococcus faecalis 14-2 after 18 to 24 hrs by two-fold serial dilution method; in short: as §2
Pseudomonas aeruginosa [31] = assay: Antibacterial activity against Pseudomonas aeruginosa 14-14 after 18 to 24 hrs by two-fold serial dilution method; in short: as §2
Staphylococcus aureus [32] = assay: Antibacterial activity against methicillin-resistant Staphylococcus aureus 14-4 after 18 to 24 hrs by two-fold serial dilution method; in short: as §1
[33] = tested on: Staphylococcus epidermidis; assay: Antibacterial activity against methicillin-sensitive Staphylococcus epidermidis 14-2 after 18 to 24 hrs by two-fold serial dilution method; in short: as §2
Klebsiella pneumoniae [34] = assay: Antibacterial activity against extended-spectrum beta-lactamase producing Klebsiella pneumoniae 14-17 after 18 to 24 hrs by two-fold serial dilution method; in short: as §2

SMILES	MIC [1]	MIC (Klebsiella pneumoniae [2])	MIC (Klebsiella pneumoniae [3])	MIC (Staphylococcus aureus [4])	MIC (Pseudomonas aeruginosa [5])	MIC (Staphylococcus aureus [6])	MIC [7]	MIC (Escherichia coli [8])	MIC (Enterococcus faecium [9])	MIC (Klebsiella pneumoniae [10])	MIC (Staphylococcus aureus [11])	MIC [13]	MIC (Escherichia coli [14])	MIC (Klebsiella pneumoniae [15])	MIC (Staphylococcus aureus [16])	MIC (Pseudomonas aeruginosa [17])	MIC (Pseudomonas aeruginosa [18])	MIC (Enterococcus faecium [19])	MIC [20]	MIC (Klebsiella pneumoniae [21])	other results
CO/N=C1/CN(c2nc3c(cc2F)c(=O)c(C(=O)O)cn3[C@@H]2C[C@@H]2F)CC1CNC1CC1 (some centres undefined)	64 mg/L (≈ 143 µM)	64 mg/L (≈ 143 µM)	64 mg/L (≈ 143 µM)	< 0.008 mg/L	32 mg/L (≈ 71.5 µM)	8 mg/L (≈ 17.9 µM)	16 mg/L (≈ 35.8 µM)	4 mg/L (≈ 8.94 µM)	64 mg/L (≈ 143 µM)	32 mg/L (≈ 71.5 µM)	8 mg/L (≈ 17.9 µM)	32 mg/L (≈ 71.5 µM)	> 128 mg/L	> 128 mg/L	8 mg/L (≈ 17.9 µM)	8 mg/L (≈ 17.9 µM)	64 mg/L (≈ 143 µM)	16 mg/L (≈ 35.8 µM)	32 mg/L (≈ 71.5 µM)	> 128 mg/L	MIC90 [12]: 1.25 mg/L (≈ 2.79 µM); MIC (Enterococcus faecalis [22]): 128 mg/L (≈ 286 µM); MIC (Escherichia coli [23]): > 128 mg/L; MIC (Klebsiella pneumoniae [24]): 64 mg/L (≈ 143 µM); MIC (Streptococcus pneumoniae): 4 mg/L (≈ 8.94 µM); MIC (Escherichia coli [25]): > 128 mg/L; MIC (Pseudomonas aeruginosa [26]): 8 mg/L (≈ 17.9 µM); MIC (Staphylococcus aureus [27]): 16 mg/L (≈ 35.8 µM); MIC (Escherichia coli [28]): 16 mg/L (≈ 35.8 µM); MIC (Enterococcus faecium [29]): 32 mg/L (≈ 71.5 µM); MIC (Enterococcus faecalis [30]): 0.5 mg/L (≈ 1.12 µM); MIC (Pseudomonas aeruginosa [31]): 32 mg/L (≈ 71.5 µM); MIC (Staphylococcus aureus [32]): > 128 mg/L; MIC [33]: > 128 mg/L; MIC (Klebsiella pneumoniae [34]): 32 mg/L (≈ 71.5 µM)
CCO/N=C1/CN(c2c(F)cc3c(=O)c(C(=O)O)cn([C@@H]4C[C@@H]4F)c3c2OC)CC1CNC1CC1 (some centres undefined)	8 mg/L (≈ 16.3 µM)	> 32 mg/L	> 32 mg/L	0.06 mg/L (≈ 0.122 µM)	32 mg/L (≈ 65.2 µM)	0.03 mg/L (≈ 0.0612 µM)	8 mg/L (≈ 16.3 µM)	2 mg/L (≈ 4.08 µM)	16 mg/L (≈ 32.6 µM)	32 mg/L (≈ 65.2 µM)	16 mg/L (≈ 32.6 µM)	8 mg/L (≈ 16.3 µM)	> 32 mg/L	> 32 mg/L	8 mg/L (≈ 16.3 µM)	32 mg/L (≈ 65.2 µM)	32 mg/L (≈ 65.2 µM)	8 mg/L (≈ 16.3 µM)	4 mg/L (≈ 8.15 µM)	> 32 mg/L	MIC (Enterococcus faecalis [22]): 32 mg/L (≈ 65.2 µM); MIC (Escherichia coli [23]): > 32 mg/L; MIC (Klebsiella pneumoniae [24]): > 32 mg/L; MIC (Streptococcus pneumoniae): 0.25 mg/L (≈ 0.51 µM); MIC (Escherichia coli [25]): > 32 mg/L; MIC (Pseudomonas aeruginosa [26]): 16 mg/L (≈ 32.6 µM); MIC (Staphylococcus aureus [27]): 0.06 mg/L (≈ 0.122 µM); MIC (Escherichia coli [28]): 4 mg/L (≈ 8.15 µM); MIC (Enterococcus faecium [29]): 4 mg/L (≈ 8.15 µM); MIC (Enterococcus faecalis [30]): 2 mg/L (≈ 4.08 µM); MIC (Pseudomonas aeruginosa [31]): 32 mg/L (≈ 65.2 µM); MIC (Staphylococcus aureus [32]): 8 mg/L (≈ 16.3 µM); MIC [33]: 16 mg/L (≈ 32.6 µM); MIC (Klebsiella pneumoniae [34]): 32 mg/L (≈ 65.2 µM)
CCO/N=C1/CN(c2nc3c(cc2F)c(=O)c(C(=O)O)cn3C2CC2)CC1(C)CNC1CC1 (centres undefined)	2 mg/L (≈ 4.37 µM)	64 mg/L (≈ 140 µM)	64 mg/L (≈ 140 µM)	< 0.008 mg/L	32 mg/L (≈ 69.9 µM)	0.5 mg/L (≈ 1.09 µM)	4 mg/L (≈ 8.74 µM)	1 mg/L (≈ 2.19 µM)	4 mg/L (≈ 8.74 µM)	64 mg/L (≈ 140 µM)	4 mg/L (≈ 8.74 µM)	4 mg/L (≈ 8.74 µM)	> 128 mg/L	> 128 mg/L	0.25 mg/L (≈ 0.546 µM)	32 mg/L (≈ 69.9 µM)	64 mg/L (≈ 140 µM)	4 mg/L (≈ 8.74 µM)	4 mg/L (≈ 8.74 µM)	128 mg/L (≈ 280 µM)	MIC90 [12]: < 0.25 mg/L; MIC (Enterococcus faecalis [22]): 16 mg/L (≈ 35 µM); MIC (Escherichia coli [23]): > 128 mg/L; MIC (Klebsiella pneumoniae [24]): 64 mg/L (≈ 140 µM); MIC (Streptococcus pneumoniae): 0.25 mg/L (≈ 0.546 µM); MIC (Escherichia coli [25]): > 128 mg/L; MIC (Pseudomonas aeruginosa [26]): 32 mg/L (≈ 69.9 µM); MIC (Staphylococcus aureus [27]): 0.25 mg/L (≈ 0.546 µM); MIC (Escherichia coli [28]): 32 mg/L (≈ 69.9 µM); MIC (Enterococcus faecium [29]): 8 mg/L (≈ 17.5 µM); MIC (Enterococcus faecalis [30]): 0.125 mg/L (≈ 0.273 µM); MIC (Pseudomonas aeruginosa [31]): 128 mg/L (≈ 280 µM); MIC (Staphylococcus aureus [32]): 4 mg/L (≈ 8.74 µM); MIC [33]: 8 mg/L (≈ 17.5 µM); MIC (Klebsiella pneumoniae [34]): 64 mg/L (≈ 140 µM)

— ChEMBL document CHEMBL3734675, “Synthesis, antimycobacterial and antibacterial activity of fluoroquinolone derivatives containing an 3-alkoxyimino-4-(cyclopropylanimo)methylpyrrolidine moiety” (2015)
